Measurements from different studies.
Compare with care: the assays were run in different laboratories.
LRRK2 G2019S: Leucine-rich repeat serine/threonine-protein kinase 2 (LRRK2, Homo sapiens, UniProt Q5S007, G2019S)
LRRK2: Leucine-rich repeat serine/threonine-protein kinase 2 (LRRK2, Homo sapiens, UniProt Q5S007)

Compound | target | observed | method | tested at | remaining binding [%]
CNC(=O)[C@@H]1CC[C@@H](n2c(-c3ccc4cnccc4c3)nc3ccc(C(=O)NCc4cccc(C(N)=O)c4)cc32)C1 | LRRK2 G2019S | binding | competition with immobilised ligand | 1 µM | 100
O=C(NCCCN1CCOCC1)c1ccc(Nc2ncc(Cl)c(-c3ccc(Cl)s3)n2)cc1 | LRRK2 G2019S | binding | competition with immobilised ligand | 1 µM | 10
CN(C)c1nccc(-c2cnc3ncccn23)n1 | LRRK2 G2019S | binding | – | 1 µM | 71
COc1cnc(Nc2cccc(S(N)(=O)=O)c2)nc1N1CCN(c2ccccc2)C(=O)C1 | LRRK2 | binding | competition with immobilised ligand | 1 µM | 95
CCC(=O)N[C@@H]1CC[C@H](C(=O)N(C)c2ccc(-c3nc4ccccc4o3)cc2)C1 | LRRK2 G2019S | cell-free assay | competition with immobilised ligand | 1 µM | 100
C[C@@H]1CCN(c2nccc(-c3cnn4ncccc34)n2)C1 | LRRK2 | binding | – | 1 µM | 59
O=C(Nc1cnc(Oc2ccc(F)cc2)nc1)N1CCc2ncccc2[C@@H]1c1ccc(F)cc1 | LRRK2 | cell-free assay | competition with immobilised ligand | 1 µM | 83
CN(c1nccc(-c2cnn3ncccc23)n1)C1CC1 | LRRK2 G2019S | binding | – | 1 µM | 100
Nc1ncc2c(n1)-c1c([nH]c3ccc(C#CC4CC4)cc13)CCCC2 | LRRK2 | binding | competition with immobilised ligand | 1 µM | 83
O=C(O)[C@@H]1[C@@H](Cn2nnc3ccccc3c2=O)CC[C@H]1C(=O)c1ccc(OCCC2CCOCC2)cc1 | LRRK2 G2019S | cell-free assay | competition with immobilised ligand | 1 µM | 100
O=C(NCC1CCOCC1)c1n[nH]cc1NC(=O)c1c(F)cccc1F | LRRK2 G2019S | binding | competition with immobilised ligand | 1 µM | 89
F[C@@H]1CCN(c2nccc(-c3cnn4ncccc34)n2)C1 | LRRK2 G2019S | binding | – | 1 µM | 100
O=C(c1ccc(Nc2nccc(-c3cc4ccccc4s3)n2)cc1)N1CCC(N2CCCC2)CC1 | LRRK2 G2019S | binding | competition with immobilised ligand | 1 µM | 16
CCS(=O)(=O)c1cc2cc(C[C@](O)(CC(C)(C)c3ccc(F)cc3C(N)=O)C(F)(F)F)[nH]c2cn1 | LRRK2 | cell-free assay | competition with immobilised ligand | 1 µM | 100
CCN1CCN(Cc2ccc(C(=O)Nc3ccc(C)c(Oc4ccc5c(c4)CC(=O)N5)c3)cc2C(F)(F)F)CC1 | LRRK2 | binding | competition with immobilised ligand | 1 µM | 100
C[C@H](NC(=O)c1cnc2n1[C@](C)(Cc1ccc(C#N)cc1)C(=O)N2c1cc(Cl)c(F)c(Cl)c1)C(=O)NC1(c2ccccn2)CC1 | LRRK2 G2019S | cell-free assay | competition with immobilised ligand | 1 µM | 100
CN(C)c1nccc(-c2cnn3ncccc23)n1 | LRRK2 G2019S | binding | – | 1 µM | 69
Cc1cnc(Nc2ccc(C(=O)N3CCC(N4CCCC4)CC3)cc2)nc1-c1cc2ccccc2s1 | LRRK2 G2019S | binding | competition with immobilised ligand | 1 µM | 2.8
CN(CCCC(F)(F)F)c1nccc(-c2cnn3ncccc23)n1 | LRRK2 | binding | – | 1 µM | 100
CS(=O)(=O)N1CCCC(NC(=O)[C@H](CCC2CCCCC2)NC(=O)c2ccc(CNC(=O)c3cnc4ccccn34)cc2)C1 (stereo partly shown) | LRRK2 G2019S | cell-free assay | competition with immobilised ligand | 0.1 µM | 100
N[C@H]1CCN(c2nccc(-c3cnn4ncccc34)n2)C1 | LRRK2 | binding | – | 1 µM | 100
C[C@@H](c1ccc(-n2cnc3c(N)ncnc32)cc1)N1CCc2nn(C)c(Cc3ccccc3)c2C1=O | LRRK2 | binding | competition with immobilised ligand | 0.1 µM | 93
